Reference: ChEMBL document CHEMBL3785007 (Drug Metabol Drug Interact, 2011)

Columns and labels:
[1] = system: Mycobacterium tuberculosis; assay: Antitubercular activity against Mycobacterium tuberculosis in tuberculosis patient assessed as compound AUC (0 to infinity) required to cause 90% maximum early bactericidal activity at 0.2 to 12 mg/kg; format: functional, organism-based
[2] = Clearance in healthy Chinese subject (8 subjects) with heterozygous mutant of NAT2 genotype at 300 mg, po administered after overnight fast by HPLC method; format: ADME, organism-based; details: human, in vivo
Homo sapiens [3] = assay: AUC in healthy Chinese subject (8 subjects) with homozygous wild type NAT2 genotype at 300 mg, po administered after overnight fast by HPLC method; format: ADME, organism-based; details: in vivo
Outline: (§1)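 Plasma separated within 1 h and stored at −70°C. Deproteinised with 10% perchloric acid, then reversed-phase C18 HPLC with UV detection at 266 nm. AUC by trapezoidal method extrapolated to infinity; mean±SD.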

Homo sapiens [4] = assay: Cmax in healthy Chinese subject (8 subjects) with homozygous wild type NAT2 genotype assessed as N-acetylisoniazid at 300 mg, po administered after overnight fast by HPLC method; format: ADME, organism-based; parameters: dose 300 mg, route oral; details: in vivo
Homo sapiens [5] = assay: AUC in healthy Chinese subject (8 subjects) with homozygous mutant of NAT2 genotype assessed as N-acetylisoniazid at 300 mg, po administered after overnight fast by HPLC method; format: ADME, organism-based; details: in vivo; outline: as §1
Homo sapiens [6] = assay: Cmax in healthy Chinese subject (8 subjects) with heterozygous mutant of NAT2 genotype assessed as N-acetylisoniazid at 300 mg, po administered after overnight fast by HPLC method; format: ADME, organism-based; parameters: dose 300 mg, route oral; details: in vivo
Homo sapiens [7] = assay: Clearance in healthy Chinese subject (8 subjects) with homozygous wild type NAT2 genotype assessed as N-acetylisoniazid at 300 mg, po administered after overnight fast by HPLC method; format: ADME, organism-based; details: in vivo
[8] = Cmax in healthy Chinese subject (8 subjects) with heterozygous mutant of NAT2 genotype at 300 mg, po administered after overnight fast by HPLC method; format: ADME, organism-based; parameters: dose 300 mg, route oral; details: human, in vivo
Homo sapiens [9] = assay: AUC in healthy Chinese subject (8 subjects) with homozygous wild type NAT2 genotype assessed as N-acetylisoniazid at 300 mg, po administered after overnight fast by HPLC method; format: ADME, organism-based; details: in vivo; outline: as §1
Homo sapiens [10] = assay: Clearance in healthy Chinese subject (8 subjects) with homozygous mutant of NAT2 genotype assessed as N-acetylisoniazid at 300 mg, po administered after overnight fast by HPLC method; format: ADME, organism-based; details: in vivo
Homo sapiens [11] = assay: Cmax in healthy Chinese subject (8 subjects) with homozygous mutant of NAT2 genotype assessed as N-acetylisoniazid at 300 mg, po administered after overnight fast by HPLC method; format: ADME, organism-based; parameters: dose 300 mg, route oral; details: in vivo
Homo sapiens [12] = assay: Clearance in healthy Chinese subject (8 subjects) with heterozygous mutant of NAT2 genotype assessed as N-acetylisoniazid at 300 mg, po administered after overnight fast by HPLC method; format: ADME, organism-based; details: in vivo
[13] = Cmax in healthy Chinese subject (8 subjects) with homozygous wild type NAT2 genotype at 300 mg, po administered after overnight fast by HPLC method; format: ADME, organism-based; parameters: dose 300 mg, route oral; details: human, in vivo
[14] = system: Mycobacterium tuberculosis; assay: Antitubercular activity against Mycobacterium tuberculosis in tuberculosis patient assessed as compound level in serum required to cause 90% maximum early bactericidal activity at 0.2 to 12 mg/kg after 2 hrs; format: functional
Homo sapiens [15] = assay: AUC in healthy Chinese subject (8 subjects) with heterozygous mutant of NAT2 genotype at 300 mg, po administered after overnight fast by HPLC method; format: ADME, organism-based; details: in vivo; outline: as §1
[16] = Cmax in healthy Chinese subject (8 subjects) with homozygous mutant of NAT2 genotype at 300 mg, po administered after overnight fast by HPLC method; format: ADME, organism-based; parameters: dose 300 mg, route oral; details: human, in vivo
[17] = Clearance in healthy Chinese subject (8 subjects) with homozygous wild type NAT2 genotype at 300 mg, po administered after overnight fast by HPLC method; format: ADME, organism-based; details: human, in vivo
Homo sapiens [18] = assay: AUC in healthy Chinese subject (8 subjects) with homozygous mutant of NAT2 genotype at 300 mg, po administered after overnight fast by HPLC method; format: ADME, organism-based; details: in vivo; outline: as §1
Homo sapiens [19] = assay: AUC in healthy Chinese subject (8 subjects) with heterozygous mutant of NAT2 genotype assessed as N-acetylisoniazid at 300 mg, po administered after overnight fast by HPLC method; format: ADME, organism-based; details: in vivo; outline: as §1
[20] = Clearance in healthy Chinese subject (8 subjects) with homozygous mutant of NAT2 genotype at 300 mg, po administered after overnight fast by HPLC method; format: ADME, organism-based; details: human, in vivo

## NNC(=O)c1ccncc1 [ISONIAZID]
[1]
  AUC: 10500 ng·h/mL
[2]
  CL/F: 320 mL/min
Homo sapiens [3]
  AUC: 10400 ng·h/mL
Homo sapiens [4]
  Cmax: 5590 ng/mL
Homo sapiens [5]
  AUC: 19800 ng·h/mL
Homo sapiens [6]
  Cmax: 3990 ng/mL
Homo sapiens [7]
  CL: 7.4 L/h
[8]
  Cmax: 5720 ng/mL
Homo sapiens [9]
  AUC: 42200 ng·h/mL
Homo sapiens [10]
  CL: 16.07 L/h
Homo sapiens [11]
  Cmax: 1380 ng/mL
Homo sapiens [12]
  CL: 8.03 L/h
[13]
  Cmax: 4930 ng/mL
[14]
  Activity: 2.19 µg/mL
Homo sapiens [15]
  AUC: 16300 ng·h/mL
[16]
  Cmax: 8280 ng/mL
[17]
  CL/F: 501 mL/min
Homo sapiens [18]
  AUC: 42200 ng·h/mL
Homo sapiens [19]
  AUC: 38000 ng·h/mL
[20]
  CL/F: 130 mL/min
